eIF4H FP inh: human eIF4H binding inhibitors, primary screen, translation initiation inhibitor project, biochemical, uHTS, fluorescence polarization | Eukaryotic translation initiation factor 4H (Homo sapiens), Q15056 | eIF4H fluorescence polarization binding assay | inhibition, % at 35 µM | hit rate 0.94% among 290,000 | AID 2012, 2009;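 further: calls also rest on retests at 20 µM and on dose response follow-up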
MLLE-PAM2 inh: inhibitors of PABP1 MLLE–PAM2 peptide binding, primary screen, biochemical, fluorescence polarization, FITC-PAM2, GST-MLLE; hit rate 0.36% among 360,000; inhibition, % at 20 µM; AID 588489, 2011; in the data active means inhibition above about 35%, passing the limit was not always enough
HCV core dimer: inhibitors of HCV core protein dimerization, primary screen, biochemical, TR-FRET, high-throughput. TR-FRET GST/Flag-core106 dimerization, 1536-well. inhibition, % at 5 µM. hit rate 0.33% among 300,000. AID 1899, 2009;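 active means inhibition above the mean of all tested compounds plus 3 SD, set per screening campaign, cut at about 45% in these data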
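assay system = GST-tagged and Flag-tagged HCV core protein residues 1-106 | controls = unlabelled core106 and no-GST-core106 wells | incubation = compound-protein-antibody incubation 4 h at 22.5 °C | probe or stimulus = Eu donor and XL665 acceptor anti-tag antibodies | read-out = % inhibition based on acceptor/donor emission ratio | signal = TR-FRET 671 and 617 nm emission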
PABP FP inh: PABP poly(A) RNA binding inhibitors, primary screen, biochemical, fluorescence polarization, uHTS. calls only at 35 µM. hit rate 1% among 290,000. AID 2014, 2009;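 further: calls also rest on retests at 20 µM and on dose response follow-up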
eIF4E-4G inh: eIF4E–eIF4G protein interaction inhibitors, primary screen, biochemical, uHTS, TR-FRET, eIF4GI fragment; hit rate 0.37% among 220,000; inhibition, % at 21.7 µM; AID 782, 2007; Eukaryotic translation initiation factor 4E (Mus musculus) + Eukaryotic translation …; TR-FRET eIF4E-eIF4GI(517-606) binding, 2 h;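 active means inhibition above about 30%, limit read from the data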
SUMO HTRF inh: inhibitors of in vitro SUMOylation cascade, primary screen, biochemical, HTRF, uHTS | HTRF SUMOylation assay, SAE1/SAE2 + UBC9 | inhibition, % at 35 µM | hit rate 0.36% among 290,000; in the data active means inhibition above about 50%, passing the limit was not always enough; inconclusive means no clear call, values can overlap the other calls
Target sequence (P63279 whole entry, looked up): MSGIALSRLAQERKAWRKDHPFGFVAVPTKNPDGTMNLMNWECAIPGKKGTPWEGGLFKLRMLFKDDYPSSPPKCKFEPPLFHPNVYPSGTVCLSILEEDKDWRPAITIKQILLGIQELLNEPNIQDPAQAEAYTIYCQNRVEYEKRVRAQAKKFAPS
Each line names hits and unclear results; the compound was inactive in the other large screens; [ ] = another dose, or the depositor's remark. In the library only some 1.8% were active in any assay of this set; here they are far more common. Unless noted, how the calls were made is not given here.

CCC1(C)Cc2ccccc2/C(=C/C(=O)N2CCCCC2)N1 (stereo not drawn)	PABP FP inh active
O=C(/C=C\c1ccco1)Nc1cc([N+](=O)[O-])ccc1F	none
CC(=O)Nc1ccc(S(=O)(=O)Nc2ccc(S(=O)(=O)Nc3nccs3)cc2)cc1	none (no result: eIF4E-4G inh)
Cc1cccn2c(=O)c(/C=C(\C#N)S(=O)(=O)c3ccccc3)c(N3CCN(C)CC3)nc12	none
O=[N+]([O-])c1ccc2[nH]c(O)c(N=NC(=S)NCC3CCCO3)c2c1 (stereo not drawn)	none
CCNC(=O)c1c(N)sc2c1CCCCC2	eIF4H FP inh 62, PABP FP inh active (no result: MLLE-PAM2 inh)
O=C1CC(NS(=O)(=O)c2cc(F)ccc2F)CN1c1cccc(F)c1 (stereo not drawn)	none (no result: eIF4H FP inh, PABP FP inh, eIF4E-4G inh, SUMO HTRF inh)
CC1(C)Cc2c(C#N)c(NCc3ccco3)nc(-c3ccco3)c2CO1	HCV core dimer 52 (no result: eIF4E-4G inh)
O=C1N2CCSC2=NC1(Nc1ccccn1)C(F)(F)F (stereo not drawn)	none
Nc1ccccc1SC1CC(=O)N(Cc2ccccc2)C1=O (stereo not drawn)	eIF4H FP inh active, PABP FP inh active
Cc1ccc(C(=O)C2(C)C3c4cc(Br)ccc4OC(=O)C32C(=O)c2ccco2)cc1 (stereo not drawn)	none
Cc1onc(-c2ccccc2)c1C(=O)Nc1nc(-c2ccccc2)cs1	HCV core dimer 54
O=C(COC(=O)C1CCN(c2ccc(C(F)(F)F)cn2)CC1)NCc1cccc(Cl)c1	none (no result: eIF4H FP inh, HCV core dimer, PABP FP inh, eIF4E-4G inh, SUMO HTRF inh)
CNC(=O)/C=C1\NC(C)(C)Cc2ccccc21	none
CC(=O)N(C)c1ccc(NC(=S)NCC(C)C)cc1	none
O=C(O)C1Sc2[nH]c(=O)sc2C2c3cc(Cl)ccc3OC(=O)C12 (stereo not drawn)	PABP FP inh active
O=C(CSc1nc2c(cnn2-c2cccc(Cl)c2)c(=O)[nH]1)NCCC1=CCCCC1	none (no result: eIF4H FP inh, HCV core dimer, PABP FP inh, eIF4E-4G inh, SUMO HTRF inh)
COc1ccc(OC)c(N2Cc3cc(C)c(C)cc3C2)c1	eIF4H FP inh 105
CC1(C(=O)NS(=O)(=O)c2cccc(F)c2)CCN1C(=O)C1CCCCC1 (stereo not drawn)	none (no result: eIF4H FP inh, HCV core dimer, PABP FP inh, eIF4E-4G inh, SUMO HTRF inh)
CN(C)CCCn1c(N)c(C#N)c2nc3ccccc3nc21	eIF4H FP inh inconclusive, PABP FP inh inconclusive, SUMO HTRF inh 103
O=c1cc(CO)oc(C(Nc2ccccn2)c2ccsc2)c1O (stereo not drawn)	eIF4H FP inh 71, PABP FP inh active (no result: MLLE-PAM2 inh)
COc1cc2c(cc1OC)C(C)=NC1(CCCCC1)C2	SUMO HTRF inh 59
COc1ccc(CCn2c(-c3ccco3)nc3nc4ccccc4nc32)cc1	eIF4H FP inh 67, HCV core dimer 56, PABP FP inh active
COC(=O)C1C(O)=C(C(C)=Nc2cccc3ccccc23)C(=O)CC1(C)C (stereo not drawn)	eIF4H FP inh inconclusive, PABP FP inh active
Nc1ccc2nc(-c3ccccc3)sc2c1	SUMO HTRF inh 57
CCOc1ccccc1C(=O)N1CCN=C1SCc1cccnc1	MLLE-PAM2 inh 40
CCOC(=O)c1c(-c2ccccc2)csc1NC(=O)C1CCCO1 (stereo not drawn)	MLLE-PAM2 inh 38.9
COc1ccc(C2Nc3cccc4cccc(c34)N2)cc1Br	eIF4H FP inh 62.5 (no result: eIF4E-4G inh)
O=C1N=c2ccccc2=C1c1sc(Nc2ccc(O)cc2)nc1O	eIF4H FP inh inconclusive, eIF4E-4G inh 37 (no result: HCV core dimer)
Cc1cc(-c2csc(NCc3ccccc3)n2)c(C)n1C	eIF4H FP inh inconclusive (no result: HCV core dimer)
COC(=O)/C(=C\c1ccc([N+](=O)[O-])o1)NC(=O)c1ccccc1	PABP FP inh active
CCn1cc(C(=O)OCC(=O)c2cc(C)n(-c3ccc(OC(F)F)cc3)c2C)c(=O)c2ccc(C)nc21	eIF4E-4G inh 44.9[fluorescence artefact?]
Cc1ccc(S(=O)(=O)N2CCN(C(=O)c3ccc(N4CCCCC4)c([N+](=O)[O-])c3)CC2)cc1	none (no result: eIF4E-4G inh)
O=C(CSc1ccc(-c2ccco2)nn1)c1ccccc1	eIF4H FP inh 101, HCV core dimer 48, PABP FP inh active
O=C(NC(=S)Nc1nc(-c2ccccc2)cs1)c1cncc(Br)c1	MLLE-PAM2 inh 45
COc1ccccc1/C=C/C(=O)OCC(=O)N1c2ccccc2CC1C (stereo not drawn)	none (no result: eIF4H FP inh, HCV core dimer, PABP FP inh, eIF4E-4G inh, SUMO HTRF inh)
CCOC(=O)c1c(-c2ccccc2)csc1NC(=O)CSc1nncs1	PABP FP inh active
Nc1cc2nc3ccccc3oc-2cc1=O	PABP FP inh active
COC(=O)c1[nH]nc(-c2ccccc2)c1-c1ccccc1	none (no result: eIF4H FP inh, PABP FP inh, eIF4E-4G inh, SUMO HTRF inh)
COc1ccc(-c2nc(-c3ccc(Br)cc3)no2)c(OC)c1	eIF4E-4G inh 32
Cn1c(N)c(C(=O)COC(=O)c2cc(-c3ccco3)nc3ccccc23)c(=O)n(Cc2ccccc2)c1=O	HCV core dimer 47 (no result: MLLE-PAM2 inh)
CCCCCCCCCC(=O)O	none (no result: eIF4H FP inh, HCV core dimer, PABP FP inh, eIF4E-4G inh, SUMO HTRF inh)
O=[N+]([O-])c1ccc(O)c(/C=N/n2c(-c3ccccc3)n[nH]c2=S)c1	none (no result: eIF4E-4G inh)
CCC(=O)OCCNc1cc(Sc2nccn2C)c2nonc2c1[N+](=O)[O-]	none
Cc1noc(C)c1S(=O)(=O)Nc1ccc2c(c1)C(=O)N([C@@H](C)CO)C[C@H](C)[C@@H](CN(C)Cc1ccc(C(F)(F)F)cc1)OCCCC[C@H](C)O2	none (no result: eIF4H FP inh, HCV core dimer, PABP FP inh, eIF4E-4G inh, SUMO HTRF inh)
O=C(/C=C/c1cn(CC(O)CN2CCOCC2)c2ccccc12)c1cccs1 (stereo not drawn)	PABP FP inh active (no result: MLLE-PAM2 inh)
CC(=O)Nc1c(I)c(C(=O)N[C@H]2C(O)O[C@H](CO)[C@@H](O)[C@@H]2O)c(I)c(N(C)C(C)=O)c1I (stereo partly drawn)	none (no result: eIF4H FP inh, PABP FP inh, eIF4E-4G inh, SUMO HTRF inh)
CC(C)c1ccc(/C=N/NC(=O)c2ccccn2)cc1	eIF4E-4G inh 55
COc1ccc(/C=N\Nc2ccccn2)c(OC)c1	none (no result: HCV core dimer, eIF4E-4G inh)
CN1/C(=C\C(=O)Nc2ccc(F)cc2)C(C)(C)c2ccccc21	none
CC(C)c1cc(=O)oc2c3c4c(cc12)CCCN4CCC3	none
COc1ccc(C(=O)COC(=O)c2cccnc2Cl)c(OC)c1	eIF4H FP inh 58.7, HCV core dimer 68.3
O=C1CCCC(O)=C1N=Nc1ccc(C(=O)O)cc1	eIF4H FP inh 101.9, PABP FP inh active
CCOc1ccc(/C=C(\C#N)C(=O)NCC2CCCO2)cc1OCC (stereo not drawn)	none
Cc1ccccc1CSCC(=O)NC(=O)NCc1ccco1	eIF4H FP inh 55.2, HCV core dimer 57.6, PABP FP inh active
O=C(Cc1ccc(NC2=NC3CS(=O)(=O)CC3S2)cc1)NCc1ccccc1Cl (stereo not drawn)	none (no result: eIF4E-4G inh)
CC(C)CC(=O)N/C(N)=N/c1nc2ccccc2o1	none

From PubChem
